The record followed here is ChEMBL document CHEMBL3997766, “Synthesis and pre-clinical studies of new amino-acid ester thiazolide prodrugs” (Eur J Med Chem, 2017).

The nature of series [1]: Prodrug activation at room temperature after 3 weeks assessed as tizoxanide formation by NMR method.
The subject of series [2] is Plasma. The experiment in a line: Drug level in Sprague-Dawley rat plasma treated with RM5064 at 30 mg/kg, po administered as single dose. The series is classed as ADME, organism-based. Particulars: in vivo. The gist of the method: (§1)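 Rats in groups of three received one compound as a single oral dose (30 mg/kg) or a single intravenous injection (6 mg/kg), with four compounds studied separately. Serial blood samples were drawn at 5, 10, 15 and 30 min and at 1, 2, 4, 8, 23 and 24 h post-dose. Plasma parent drug and metabolites were quantified and PK parameters were derived.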

In series [3] the test system is Plasma. The experiment in a line: Drug level in Sprague-Dawley rat plasma treated with RM5038 at 6 mg/kg, iv administered as single dose. The class given is ADME, organism-based. The conditions noted are these: in vivo. The gist of the method:
as §1

Series [4] deals with Rattus norvegicus. The experiment in a line: Drug level in Sprague-Dawley rat treated with RM5064 at 6.4 mg/kg, iv measured at 0.25 to 1 hrs post dose. The series is classed as ADME, organism-based. The conditions noted are these: in vivo.
Series [5] concerns Rattus norvegicus. The experiment in a line: Drug level in Sprague-Dawley rat treated with RM5038 at 6.4 mg/kg, iv measured at 0.25 to 1 hrs post dose. The conditions noted are these: in vivo. The class given is ADME, organism-based.
The test system of series [6] is Rattus norvegicus. The series is described as follows: Drug level in Sprague-Dawley rat treated with Nitazoxanide at 6 mg/kg, iv measured at 0.7 to 2.1 hrs post dose. The class given is ADME, organism-based. Particulars: in vivo.
The subject of a further series is Canis familiaris. The series is described as follows: Drug level in Beagle dog plasma treated with RM-5061 up to 25 mg/kg administered orally as gelatin capsule once daily for 28 days measured on day 1 and 29. The series is classed as ADME, organism-based, Canis lupus familiaris. The conditions noted are these: in vivo, po, 672 h. The gist of the method:
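Beagle dogs received the drug orally in a single gelatin capsule at 5, 15 or 25 mg/kg once daily for 28 consecutive days in a sub-acute toxicity study assessing systemic exposure.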

Series [7] relates to Plasma. The series is described as follows: Drug level in Sprague-Dawley rat plasma treated with RM-5061 at 10 to 75 mg/kg administered via oral gavage qd for 28 consecutive days. The series is classed as ADME, organism-based. Particulars: in vivo. The gist of the method:
(§2)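 In a sub-acute study, Sprague-Dawley rats were dosed once daily for 28 consecutive days at 10, 30 or 75 mg/kg, given as a yellow suspension. There were four groups of up to 30 rats each (15M/15F) to assess systemic exposure.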

Series [8] has as its system Plasma. The experiment in a line: Elimination half life in Sprague-Dawley rat assessed as tizoxanide level in plasma at 10 to 75 mg/kg administered via oral gavage qd for 28 consecutive days. The class given is ADME, organism-based. Particulars: in vivo. The gist of the method:
as §2

The subject of series [9] is Plasma. The experiment in a line: Elimination half life in Sprague-Dawley rat assessed as tizoxanide-glucuronide level in plasma at 10 to 75 mg/kg administered via oral gavage qd for 28 consecutive days. The series is classed as ADME, organism-based. Particulars: in vivo. The gist of the method:
as §2

Take `CC(C)[C@H](N)C(=O)Oc1ccccc1C(=O)Nc1ncc([N+](=O)[O-])s1`: the Drug metabolism in series [1] came out at 20%.
Take `O=C(Nc1ncc(Cl)s1)c1ccccc1O[C@@H]1O[C@H](C(=O)O)[C@@H](O)[C@H](O)[C@H]1O`: the Drug metabolism result with Plasma [2], with Plasma [3], with Rattus norvegicus [4] and with Rattus norvegicus [5] was “Metabolite_Detected” throughout.
With `O=C(Nc1ncc([N+](=O)[O-])s1)c1ccccc1O` [TIZOXANIDE], the Drug metabolism result in the series on Rattus norvegicus [6], in the series on Canis familiaris and in the series with Plasma [7] was “Metabolite_Detected” each time. Moreover, the beta t1/2 with Plasma [8] was 0.7 to 3.7 h.
For the compound `O=C(Nc1ncc([N+](=O)[O-])s1)c1ccccc1O[C@@H]1O[C@H](C(=O)O)[C@@H](O)[C@H](O)[C@H]1O`, in the series with Plasma [9], the beta t1/2 lay in the range of 1.5 to 11 h. Moreover, the Drug metabolism result in the series on Canis familiaris and in the series with Plasma [7] was “Metabolite_Detected” each time.
